{
  "source": "ChEMBL document CHEMBL4622973",
  "about": "“Discovery of Potent Small-Molecule SIRT6 Activators: Structure-Activity Relationship and Anti-Pancreatic Ductal Adenocarcinoma Activity” (J Med Chem, 2020)",
  "key": {"[1]": {"biological_target": "T1, NAD-dependent protein deacylase sirtuin-6 (Homo sapiens, UniProt Q8N6T7)", "T1 sequence (Q8N6T7 whole entry)": "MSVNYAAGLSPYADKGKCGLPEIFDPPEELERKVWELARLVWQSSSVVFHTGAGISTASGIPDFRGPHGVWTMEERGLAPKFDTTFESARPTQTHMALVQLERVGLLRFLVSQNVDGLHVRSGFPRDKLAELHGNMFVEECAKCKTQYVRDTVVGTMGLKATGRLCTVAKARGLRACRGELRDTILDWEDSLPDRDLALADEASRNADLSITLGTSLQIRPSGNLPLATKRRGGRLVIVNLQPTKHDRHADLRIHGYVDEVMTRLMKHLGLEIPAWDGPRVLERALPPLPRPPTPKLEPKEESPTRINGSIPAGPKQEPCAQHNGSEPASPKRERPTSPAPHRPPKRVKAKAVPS", "test": "Activation of N-terminal his-tagged human SIRT6 expressed in Escherichia coli M15 [pREP4] assessed as increase in peptide demyristoylation at 100 uM incubated for 120 mins using Ac-EALPKK(Myr)-AMC substrate by FDL assay relative to control", "in_short": "(§1)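 Demyristoylation: 1 µM recombinant SIRT6 preincubated with compound for 20 min at 37 °C in 50 mM Tris-HCl pH 8.0, BSA 1 mg/mL, 1 mM DTT, with 10 µM Ac-EALPKK(Myr)-AMC. Started with 1 mM NAD and run 120 min at 37 °C. Developed 120 min at 37 °C with 5 mg/mL trypsin/8 mM nicotinamide. Fluorescence read. Mean ± s.d., triplicate wells, three independent experiments.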"}, "[2]": {"biological_target": "T1, NAD-dependent protein deacylase sirtuin-6", "test": "Activation of N-terminal his-tagged human SIRT6 expressed in Escherichia coli M15 [pREP4] assessed as increase in peptide demyristoylation incubated for 120 mins using Ac-EALPKK(Myr)-AMC substrate by FDL assay relative to control", "in_short": "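Demyristoylation: 1 µM recombinant SIRT6 preincubated with compound for 20 min at 37 °C in 50 mM Tris-HCl pH 8.0, BSA 1 mg/mL, 1 mM DTT, with 10 µM Ac-EALPKK(Myr)-AMC. Fluorescence read. Mean ± s.d., triplicate wells, three independent experiments.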"}, "ASPC1": {"system": "ASPC1", "test": "Antiproliferative activity against human AsPC1 cells assessed as reduction in cell viability incubated for 72 hrs by MTT assay", "format": "functional, cell-based", "conditions": "ASPC1, 72 h", "in_short": "(§2)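 PDAC cells grown in DMEM or RPMI1640 with 10% FBS and penicillin/streptomycin at 37 °C, 5% CO2. Plated in triplicate, then treated with a concentration series for 72 h. Viability read by MTT. IC50 calculated from dose-response curves.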"}, "BXPC-3": {"system": "BXPC-3", "test": "Antiproliferative activity against human BxPC3 cells assessed as reduction in cell viability incubated for 72 hrs by MTT assay", "format": "functional, cell-based", "conditions": "BXPC-3, 72 h", "in_short": "as §2"}, "PANC-1 [3]": {"system": "PANC-1", "test": "Antiproliferative activity against human PANC1 cells assessed as reduction in cell viability incubated for 72 hrs by MTT assay", "format": "functional, cell-based", "conditions": "PANC-1, 72 h", "in_short": "as §2"}, "PANC-1 [4]": {"system": "PANC-1", "test": "Antitumor activity against human PANC1 cells xenografted in BALB/c nude mouse assessed as inhibition of tumor growth at 150 mg/kg/day, po for 30 days relative to control", "format": "functional", "conditions": "PANC-1, po, 720 h, read-out: TGI", "in_short": "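Female BALB/c nude mice, 6-8 weeks old, injected subcutaneously in the right flank with 5×10^6–1×10^7 PANC-1 cells. At 130-150 mm³, mice randomized into 4 groups (n = 6) and dosed orally once daily for 30 days against vehicle. Tumor volume followed over time. Inhibition rate assessed against control.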"}, "MIA PaCa-2": {"system": "MIA PaCa-2", "test": "Antiproliferative activity against human MIAPaCa2 cells assessed as reduction in cell viability incubated for 72 hrs by MTT assay", "format": "functional, cell-based", "conditions": "MIA PaCa-2, 72 h", "in_short": "as §2"}, "[5]": {"biological_target": "T1, NAD-dependent protein deacylase sirtuin-6", "test": "Activation of N-terminal his-tagged human SIRT6 expressed in Escherichia coli M15 [pREP4] assessed as increase in peptide demyristoylation at 20 uM incubated for 120 mins using Ac-EALPKK(Myr)-AMC substrate by FDL assay relative to control", "in_short": "as §1"}},
  "note": "The source made the active and inactive calls. The calls are words filed in the database; no cut-off is given here.",
  "data": [
    {"compound": "COc1ccccc1C(=O)Nc1cc2c(cc1N1CCCCC1)n(C)c(=O)n2C", "values": [
      {"measurement": "Activity", "setting": "[1]", "value": "Active"},
      {"measurement": "EC1.5", "setting": "[2]", "value": 110, "unit": "µM"}
    ]},
    {"compound": "COC(=O)c1cc(NS(=O)(=O)c2cc(Cl)cc(Cl)c2)ccc1S(=O)(=O)Nc1cc(Br)c(F)cc1C", "values": [
      {"measurement": "IC50", "setting": "ASPC1", "value": 50.5, "unit": "µM"},
      {"measurement": "IC50", "setting": "BXPC-3", "value": 58, "unit": "µM"},
      {"measurement": "IC50", "setting": "PANC-1 [3]", "value": 35.2, "unit": "µM"},
      {"measurement": "inhibition in vivo at 150 mg/kg/day", "setting": "PANC-1 [4]", "value": 78, "unit": "%"},
      {"measurement": "IC50", "setting": "MIA PaCa-2", "value": 55.6, "unit": "µM"}
    ]},
    {"compound": "COC(=O)c1c2c(c3ccccc3c1O)OC(C)(C)C=C2", "values": [
      {"measurement": "Activity", "setting": "[1]", "value": "Active"},
      {"measurement": "EC1.5", "setting": "[2]", "value": 228, "unit": "µM"}
    ]},
    {"compound": "COc1ccc(-c2cc(C(=O)Nc3ccc(Cl)c(Cl)c3)c3ccccc3n2)cc1OC", "values": [
      {"measurement": "Activity", "setting": "[1]", "value": "Active"},
      {"measurement": "Activity", "setting": "[5]", "value": 148, "unit": "%"},
      {"measurement": "EC1.5", "setting": "[2]", "value": 27.1, "unit": "µM"}
    ]},
    {"compound": "Cc1cc(Nc2cc(CN3CCOCC3)c3nc(C)c(Cc4ccc(Cl)cc4F)n3n2)n[nH]1", "values": [
      {"measurement": "Activity", "setting": "[1]", "value": "Active"},
      {"measurement": "EC1.5", "setting": "[2]", "value": 118, "unit": "µM"}
    ]},
    {"compound": "COc1ccc(-c2cc(C(=O)NCc3ccc(C)cc3)c3ccccc3n2)cc1OC", "values": [
      {"measurement": "Activity", "setting": "[5]", "value": 225, "unit": "%"},
      {"measurement": "EC1.5", "setting": "[2]", "value": 7.78, "unit": "µM"}
    ]},
    {"compound": "COc1ccc(-c2cc(C(=O)Nc3ccc(Oc4ccccc4)cc3)c3ccccc3n2)cc1OC", "values": [
      {"measurement": "Activity", "setting": "[5]", "value": 239, "unit": "%"},
      {"measurement": "EC1.5", "setting": "[2]", "value": 6.47, "unit": "µM"}
    ]},
    {"compound": "Cc1ccc(-c2cc(C(=O)Nc3cc(C(F)(F)F)ccc3Cl)c3ccccc3n2)o1", "values": [
      {"measurement": "Activity", "setting": "[5]", "value": 184, "unit": "%"},
      {"measurement": "EC1.5", "setting": "[2]", "value": 18.6, "unit": "µM"}
    ]},
    {"compound": "COc1ccc(-c2cc(C(=O)NCc3ccc(F)cc3)c3ccccc3n2)cc1OC", "values": [
      {"measurement": "Activity", "setting": "[5]", "value": 168, "unit": "%"},
      {"measurement": "EC1.5", "setting": "[2]", "value": 19.5, "unit": "µM"}
    ]},
    {"compound": "COc1ccc(-c2cc(C(=O)Nc3c(C)cc(C)cc3C)c3ccccc3n2)cc1OC", "values": [
      {"measurement": "Activity", "setting": "[5]", "value": 284, "unit": "%"},
      {"measurement": "EC1.5", "setting": "[2]", "value": 4.77, "unit": "µM"}
    ]}
  ]
}
